Measured values published in ChEMBL document CHEMBL3232852, “Bexarotene prodrugs: targeting through cleavage by NQO1 (DT-diaphorase)” (Bioorg Med Chem Lett, 2014).

What was measured:
[1] = biological target: T1, NAD(P)H dehydrogenase [quinone] 1 (Homo sapiens, UniProt P15559); experiment: Prodrug conversion assessed as NQO1 (unknown origin)-mediated bexarotene formation at 5 uM by HPLC analysis in presence of 300 uM NADH followed by addition of NADH at 30 and 60 mins; type: ADME; settings: 1 h
In short: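 Same NQO1 incubation: 5 µM compound, 37 ± 1 °C, diaphorase 50 U/mL, 0.07% BSA and 300 µM NADH in tris pH 7.4. Extra NADH was added at 30 and 60 min to test cofactor depletion. Bexarotene formation was read by RP-18 HPLC, in triplicate.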

[2] = Activity of pig liver esterase at 5 uM after 180 mins; type: ADME, Sus scrofa; settings: 3 h
In short: (§1)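 Porcine liver esterase at a final 76 µg/mL (1.3 U/mL) in tris buffer pH 7.4. Conjugates were incubated at 5 µM and monitored for ester cleavage and free bexarotene over 180 min and up to 24 h. Ethylbenzoate was the reference substrate at 100 µM.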

[3] = biological target: T1, NAD(P)H dehydrogenase [quinone] 1; experiment: Prodrug conversion assessed as NQO1 (unknown origin)-mediated bexarotene formation at 5 uM by HPLC analysis in presence of NADH; type: ADME
In short: (§2)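 DMSO stocks were diluted 100-fold with tris buffer, and compound (5 µM) was incubated at 37 ± 1 °C with or without diaphorase (NQO1, 50 U/mL). The mix held 0.07% BSA and 300 µM NADH in tris pH 7.4. Bexarotene release was followed by RP-18 HPLC (acetonitrile/water); incubations ran up to 24 h, in triplicate.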

[4] = biological target: T1, NAD(P)H dehydrogenase [quinone] 1; experiment: Prodrug conversion assessed as NQO1 (unknown origin)-mediated bexarotene formation at 5 uM after 4 to 24 hrs by HPLC analysis in presence of NADH; type: ADME; in short: as §2
[5] = Activity of pig liver esterase at 100 uM after 7 mins; type: ADME, Sus scrofa; in short: as §1

T1 sequence (P15559 whole entry): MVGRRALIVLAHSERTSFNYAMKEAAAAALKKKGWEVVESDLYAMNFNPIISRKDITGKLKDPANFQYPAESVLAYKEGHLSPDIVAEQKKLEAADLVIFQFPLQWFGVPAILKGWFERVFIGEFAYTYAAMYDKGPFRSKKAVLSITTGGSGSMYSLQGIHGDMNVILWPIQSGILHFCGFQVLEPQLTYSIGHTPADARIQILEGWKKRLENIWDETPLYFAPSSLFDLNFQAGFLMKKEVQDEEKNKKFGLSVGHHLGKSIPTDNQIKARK

| SMILES | Drug metabolism [1] | Drug metabolism [3] | other results |
| --- | --- | --- | --- |
| C=C(c1ccc(C(=O)OCc2c3c(n(C)c2C)C(=O)C=C(OC)C3=O)cc1)c1cc2c(cc1C)C(C)(C)CCC2(C)C | metabolite_notdetected | – | Drug metabolism [2]: metabolite_notdetected |
| C=C(c1ccc(C(=O)OCc2c3c(n(C)c2C)C(=O)C(C)=C(OC)C3=O)cc1)c1cc2c(cc1C)C(C)(C)CCC2(C)C | metabolite_notdetected | metabolite_detected | – |
| C=C(c1ccc(C(=O)OCc2cn(C)c3c2C(=O)C(OC)=CC3=O)cc1)c1cc2c(cc1C)C(C)(C)CCC2(C)C | metabolite_notdetected | metabolite_detected | – |
| C=C(c1ccc(C(=O)OCc2c(C)c3c(n2C)C(=O)C=C(OC)C3=O)cc1)c1cc2c(cc1C)C(C)(C)CCC2(C)C | metabolite_notdetected | – | Drug metabolism [4]: metabolite_notdetected |
| COC1=CC(=O)c2c(c(COc3ccc([N+](=O)[O-])c(C)c3)c(C)n2C)C1=O | – | metabolite_detected | – |
| COC1=CC(=O)c2c(c(C)c(COc3ccc([N+](=O)[O-])c(C)c3)n2C)C1=O | – | metabolite_detected | – |
| CCOC(=O)c1ccccc1 [ETHYL BENZOATE] | – | – | Drug metabolism [5]: metabolite_detected |
